For 7 molecules, inhibition and IC50 results are on record in ChEMBL document CHEMBL1153264, “(1,2,3-Triazol-4-yl)benzenamines: synthesis and activity against VEGF receptors 1 and 2” (Bioorg Med Chem Lett, 2009).

A word on the inhibition: it is the share of the control response that was lost under treatment. Higher therefore signals strong suppression. Broadly, the IC50 is the concentration that inhibits the measured activity by half.

The target of assay [1] is Glycogen synthase kinase-3 beta (Homo sapiens) (UniProt P49841). Description: Inhibition of GSK3-beta at 10 uM.
The target in assay [2] is Proto-oncogene tyrosine-protein kinase Src (Homo sapiens) (UniProt P12931). Description: Inhibition of Src at 10 uM.
Assay [3] addresses T1, Vascular endothelial growth factor receptor 2 (Homo sapiens, UniProt P35968). Description: Inhibition of VEGFR2 by HTRF assay in presence of 2 uM ATP. In outline:
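HTRF kinase assay with KDR enzyme (3–4 ng) and biotinylated pGAT substrate. ATP added to start, 45 min at RT. Stopped with EDTA/KF buffer plus Eu-cryptate anti-phosphotyrosine antibody, 2 h RT, then HTRF read. IC50 from 10-point log concentration curves, mean of at least two duplicate runs.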

Assay [4] concerns the target Receptor tyrosine-protein kinase erbB-2 (Homo sapiens) (UniProt P04626). Description: Inhibition of ErbB2 at 10 uM.
Assay [5] deals with Fibroblast growth factor receptor 1 (Homo sapiens) (UniProt P11362). Description: Inhibition of FGFR1 at 10 uM.
For assay [6], the target named is T1, Vascular endothelial growth factor receptor 2. Description: Inhibition of VEGF-induced phosphorylation of VEGFR2 by cell-based ELISA.
The target in assay [7] is Cyclin-dependent kinase 1 (Homo sapiens) (UniProt P06493). The experiment in a line: Inhibition of Cdk1 at 10 uM.
The nature of assay [8]: Inhibition of Bcr-Abl T315 mutant at 10 uM.
The target of assay [9] is T2, Aurora kinase A (Homo sapiens) (UniProt O14965).
T2 sequence (whole entry): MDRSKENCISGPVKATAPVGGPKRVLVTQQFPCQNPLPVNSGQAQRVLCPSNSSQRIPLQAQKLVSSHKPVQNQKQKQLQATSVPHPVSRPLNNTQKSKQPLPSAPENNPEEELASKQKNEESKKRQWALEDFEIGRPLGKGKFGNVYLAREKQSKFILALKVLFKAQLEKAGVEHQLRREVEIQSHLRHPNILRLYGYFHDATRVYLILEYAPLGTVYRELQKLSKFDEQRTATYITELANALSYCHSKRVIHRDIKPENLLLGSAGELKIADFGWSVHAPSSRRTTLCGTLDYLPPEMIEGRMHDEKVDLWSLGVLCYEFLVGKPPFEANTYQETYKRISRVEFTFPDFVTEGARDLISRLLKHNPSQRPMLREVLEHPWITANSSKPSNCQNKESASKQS
Description: Inhibition of Aurora A at 10 uM.

Assay [10] concerns the target Serine/threonine-protein kinase PLK1 (Homo sapiens) (UniProt P53350). Description: Inhibition of Plk1 at 10 uM.
Assay [11] has as its target Bcr/Abl fusion protein (Homo sapiens) (UniProt P00519+P11274). The experiment in a line: Inhibition of Bcr-Abl at 10 uM. The class given is protein assay.
The target in assay [12] is Insulin-like growth factor 1 receptor (Homo sapiens) (UniProt P08069). Description: Inhibition of IGF1R at 10 uM.
Assay [13] concerns the target Epidermal growth factor receptor (Homo sapiens) (UniProt P00533). Description: Inhibition of EGFR at 10 uM.
Assay [14] concerns the target Macrophage-stimulating protein receptor (Homo sapiens) (UniProt Q04912). Description: Inhibition of Ron at 10 uM.
Assay [15] addresses Insulin receptor (Homo sapiens) (UniProt P06213). Description: Inhibition of IR at 10 uM.
In assay [16] the target is Receptor-type tyrosine-protein kinase FLT3 (Homo sapiens) (UniProt P36888). The experiment in a line: Inhibition of Flt3 at 10 uM.
A short description of assay [17]: Inhibition of PKA at 10 uM.
In assay [18] the target is Aurora kinase B (Homo sapiens) (UniProt Q96GD4). The experiment in a line: Inhibition of Aurora B at 10 uM.
Assay [19] deals with Cyclin-dependent kinase 2 (Homo sapiens) (UniProt P24941). The experiment in a line: Inhibition of Cdk2 at 10 uM.
Assay [20] addresses Vascular endothelial growth factor receptor 1 (Homo sapiens, UniProt P17948). The experiment in a line: Inhibition of VEGFR1 by HTRF assay.
Assay [21] has as its target Hepatocyte growth factor receptor (Homo sapiens) (UniProt P08581). The experiment in a line: Inhibition of c-Met at 10 uM.

Molecules are shown by their SMILES.

T1 sequence (P35968 whole entry): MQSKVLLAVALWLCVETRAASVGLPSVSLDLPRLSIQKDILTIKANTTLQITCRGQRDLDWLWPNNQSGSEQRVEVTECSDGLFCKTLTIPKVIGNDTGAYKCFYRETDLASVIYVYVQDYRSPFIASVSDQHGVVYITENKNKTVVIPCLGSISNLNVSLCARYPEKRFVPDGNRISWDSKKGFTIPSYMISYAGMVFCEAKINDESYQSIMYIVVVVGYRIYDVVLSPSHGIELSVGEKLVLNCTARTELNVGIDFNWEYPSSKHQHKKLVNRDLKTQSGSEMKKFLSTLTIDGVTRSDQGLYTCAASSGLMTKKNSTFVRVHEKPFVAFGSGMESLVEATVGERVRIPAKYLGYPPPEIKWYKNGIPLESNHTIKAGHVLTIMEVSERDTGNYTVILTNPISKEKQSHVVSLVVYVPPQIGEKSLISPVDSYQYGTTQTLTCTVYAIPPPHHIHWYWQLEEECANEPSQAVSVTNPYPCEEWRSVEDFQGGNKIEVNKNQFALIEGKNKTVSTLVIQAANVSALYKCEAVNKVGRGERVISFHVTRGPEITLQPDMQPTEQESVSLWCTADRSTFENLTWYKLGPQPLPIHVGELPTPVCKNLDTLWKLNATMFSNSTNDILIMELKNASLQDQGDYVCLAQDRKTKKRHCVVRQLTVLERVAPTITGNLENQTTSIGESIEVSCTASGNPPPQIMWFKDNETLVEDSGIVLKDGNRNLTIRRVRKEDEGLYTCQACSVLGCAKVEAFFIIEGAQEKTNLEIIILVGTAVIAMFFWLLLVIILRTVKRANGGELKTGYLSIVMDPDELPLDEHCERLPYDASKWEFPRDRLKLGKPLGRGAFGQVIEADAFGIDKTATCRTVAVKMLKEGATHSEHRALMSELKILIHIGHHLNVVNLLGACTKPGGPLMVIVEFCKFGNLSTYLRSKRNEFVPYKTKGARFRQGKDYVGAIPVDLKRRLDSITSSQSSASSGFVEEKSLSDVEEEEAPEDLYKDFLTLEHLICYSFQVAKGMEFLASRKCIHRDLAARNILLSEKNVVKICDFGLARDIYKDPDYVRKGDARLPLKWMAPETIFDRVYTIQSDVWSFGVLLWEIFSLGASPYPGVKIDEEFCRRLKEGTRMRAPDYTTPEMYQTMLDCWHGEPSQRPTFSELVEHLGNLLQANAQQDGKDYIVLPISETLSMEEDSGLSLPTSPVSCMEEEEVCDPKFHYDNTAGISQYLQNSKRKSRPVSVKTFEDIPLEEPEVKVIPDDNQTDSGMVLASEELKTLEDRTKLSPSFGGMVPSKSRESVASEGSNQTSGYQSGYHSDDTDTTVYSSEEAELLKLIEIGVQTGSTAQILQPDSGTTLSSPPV
Chain of Insulin-like growth factor 1 receptor (Homo sapiens) (P08069 31-736 limits assumed): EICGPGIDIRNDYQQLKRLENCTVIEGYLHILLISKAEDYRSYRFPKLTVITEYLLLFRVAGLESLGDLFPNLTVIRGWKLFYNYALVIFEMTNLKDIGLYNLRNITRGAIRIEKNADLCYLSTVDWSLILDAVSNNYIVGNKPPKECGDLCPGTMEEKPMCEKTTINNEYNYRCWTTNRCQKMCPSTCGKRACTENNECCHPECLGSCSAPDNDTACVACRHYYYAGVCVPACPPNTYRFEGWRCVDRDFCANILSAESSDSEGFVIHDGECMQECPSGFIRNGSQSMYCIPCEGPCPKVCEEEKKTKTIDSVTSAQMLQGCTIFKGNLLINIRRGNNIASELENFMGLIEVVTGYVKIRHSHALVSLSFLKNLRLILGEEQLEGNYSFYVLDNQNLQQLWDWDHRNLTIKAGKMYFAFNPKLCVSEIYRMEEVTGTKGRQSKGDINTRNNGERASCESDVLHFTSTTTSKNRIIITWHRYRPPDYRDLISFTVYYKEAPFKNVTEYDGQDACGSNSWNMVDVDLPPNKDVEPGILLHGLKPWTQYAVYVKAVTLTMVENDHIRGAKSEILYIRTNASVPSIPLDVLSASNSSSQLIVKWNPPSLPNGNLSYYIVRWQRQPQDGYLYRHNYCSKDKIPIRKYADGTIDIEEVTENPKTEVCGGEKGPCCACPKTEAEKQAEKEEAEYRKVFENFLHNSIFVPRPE
Chain of Insulin-like growth factor 1 receptor (Homo sapiens) (P08069 741-1367 limits assumed): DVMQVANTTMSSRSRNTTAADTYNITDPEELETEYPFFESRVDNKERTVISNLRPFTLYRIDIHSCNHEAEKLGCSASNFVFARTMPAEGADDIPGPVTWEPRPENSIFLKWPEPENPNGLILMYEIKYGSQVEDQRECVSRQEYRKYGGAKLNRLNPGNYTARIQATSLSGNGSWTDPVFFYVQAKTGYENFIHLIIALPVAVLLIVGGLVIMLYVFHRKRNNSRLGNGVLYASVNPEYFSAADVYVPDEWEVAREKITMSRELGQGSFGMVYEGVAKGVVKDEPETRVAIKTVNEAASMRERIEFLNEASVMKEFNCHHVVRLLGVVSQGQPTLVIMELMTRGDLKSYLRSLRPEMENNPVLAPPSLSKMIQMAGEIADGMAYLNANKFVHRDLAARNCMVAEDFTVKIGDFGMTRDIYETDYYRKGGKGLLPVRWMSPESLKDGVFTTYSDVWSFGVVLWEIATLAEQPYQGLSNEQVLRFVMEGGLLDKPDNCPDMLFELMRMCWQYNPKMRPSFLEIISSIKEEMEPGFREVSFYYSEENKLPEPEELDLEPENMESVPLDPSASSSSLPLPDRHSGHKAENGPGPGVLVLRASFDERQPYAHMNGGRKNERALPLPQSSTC
Chain of Cyclin-dependent kinase 1 (Homo sapiens) (P06493 whole entry, looked up): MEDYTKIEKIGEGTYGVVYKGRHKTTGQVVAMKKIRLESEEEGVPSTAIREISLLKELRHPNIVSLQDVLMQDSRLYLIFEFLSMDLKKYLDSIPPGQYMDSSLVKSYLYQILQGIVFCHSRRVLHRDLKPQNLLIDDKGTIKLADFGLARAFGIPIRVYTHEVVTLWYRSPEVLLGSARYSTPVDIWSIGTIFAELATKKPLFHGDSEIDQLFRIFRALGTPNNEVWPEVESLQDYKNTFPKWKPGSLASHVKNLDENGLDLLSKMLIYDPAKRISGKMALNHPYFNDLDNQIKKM
Chain of Vascular endothelial growth factor receptor 1 (P17948 whole entry): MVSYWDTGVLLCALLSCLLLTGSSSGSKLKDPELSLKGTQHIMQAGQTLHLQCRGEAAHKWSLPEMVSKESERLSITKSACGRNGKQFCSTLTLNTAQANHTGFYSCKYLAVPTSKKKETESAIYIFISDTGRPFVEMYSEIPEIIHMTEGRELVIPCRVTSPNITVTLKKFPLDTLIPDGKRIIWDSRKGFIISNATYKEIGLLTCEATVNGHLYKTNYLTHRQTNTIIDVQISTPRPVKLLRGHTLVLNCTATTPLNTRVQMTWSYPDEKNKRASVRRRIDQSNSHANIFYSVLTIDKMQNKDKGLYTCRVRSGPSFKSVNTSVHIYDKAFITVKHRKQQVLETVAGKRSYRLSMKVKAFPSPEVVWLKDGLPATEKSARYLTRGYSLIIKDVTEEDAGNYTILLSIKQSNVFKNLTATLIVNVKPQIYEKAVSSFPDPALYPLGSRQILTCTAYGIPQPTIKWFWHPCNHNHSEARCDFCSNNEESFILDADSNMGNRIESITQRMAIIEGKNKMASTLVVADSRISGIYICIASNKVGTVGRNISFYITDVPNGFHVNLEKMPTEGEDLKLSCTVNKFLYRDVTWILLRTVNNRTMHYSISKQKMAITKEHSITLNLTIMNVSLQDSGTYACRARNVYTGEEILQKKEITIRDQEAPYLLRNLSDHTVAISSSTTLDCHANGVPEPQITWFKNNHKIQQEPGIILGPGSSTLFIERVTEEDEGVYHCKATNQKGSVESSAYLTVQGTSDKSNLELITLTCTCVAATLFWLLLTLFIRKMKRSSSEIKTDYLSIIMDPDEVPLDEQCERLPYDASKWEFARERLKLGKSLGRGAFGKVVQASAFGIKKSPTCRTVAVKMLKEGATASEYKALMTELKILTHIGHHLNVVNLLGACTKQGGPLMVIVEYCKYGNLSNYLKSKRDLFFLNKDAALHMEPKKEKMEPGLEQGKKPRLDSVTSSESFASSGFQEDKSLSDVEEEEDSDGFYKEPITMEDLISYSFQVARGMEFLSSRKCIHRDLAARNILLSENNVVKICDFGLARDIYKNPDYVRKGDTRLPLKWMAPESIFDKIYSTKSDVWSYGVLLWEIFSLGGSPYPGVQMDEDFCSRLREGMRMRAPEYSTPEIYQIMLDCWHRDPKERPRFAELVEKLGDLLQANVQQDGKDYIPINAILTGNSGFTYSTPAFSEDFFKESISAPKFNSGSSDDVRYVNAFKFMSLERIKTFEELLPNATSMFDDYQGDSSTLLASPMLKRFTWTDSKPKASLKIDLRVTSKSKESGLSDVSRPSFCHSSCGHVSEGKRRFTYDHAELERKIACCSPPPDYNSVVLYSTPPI
Chain of Serine/threonine-protein kinase PLK1 (Homo sapiens) (P53350 whole entry, the tested form may be a part): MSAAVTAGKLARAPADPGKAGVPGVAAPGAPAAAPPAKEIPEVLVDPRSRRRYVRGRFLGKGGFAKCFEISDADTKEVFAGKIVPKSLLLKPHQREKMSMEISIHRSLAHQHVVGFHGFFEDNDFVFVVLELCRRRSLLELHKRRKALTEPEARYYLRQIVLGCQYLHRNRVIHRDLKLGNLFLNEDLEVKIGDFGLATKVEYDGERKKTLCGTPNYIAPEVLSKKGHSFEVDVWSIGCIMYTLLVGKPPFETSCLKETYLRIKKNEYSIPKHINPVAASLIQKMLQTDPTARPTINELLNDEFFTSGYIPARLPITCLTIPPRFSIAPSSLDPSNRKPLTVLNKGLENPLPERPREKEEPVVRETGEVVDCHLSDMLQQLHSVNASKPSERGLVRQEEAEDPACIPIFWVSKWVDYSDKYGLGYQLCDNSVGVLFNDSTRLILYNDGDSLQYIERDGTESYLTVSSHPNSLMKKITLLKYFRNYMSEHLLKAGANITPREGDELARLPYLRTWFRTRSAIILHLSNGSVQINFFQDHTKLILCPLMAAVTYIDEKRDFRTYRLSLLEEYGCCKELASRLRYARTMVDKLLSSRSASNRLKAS

Take `Clc1cccc(-n2cc(-c3ccccc3NCc3ccc4c(c3)OCO4)nn2)c1`: the inhibition in [1], in assay [2], in assay [4], in assay [5], in assay [7] and in [8] was below 30% in each case. For the same molecule, the inhibition in assay [9], in assay [10], in [11], in assay [12], in assay [13] and in assay [14] was below 30% each time. For the same molecule, the inhibition in [15], in assay [16], in assay [17], in assay [18], in [19] and in [21] was below 30% throughout. In addition, the 50% inhibitory concentration (IC50) in assay [3], in [6] and in assay [20] was above 10 µM throughout.

Consider `Clc1ccc(-n2cc(-c3ccccc3NCc3ccncc3)nn2)cc1Cl`, for which the inhibition in assay [1], in [2], in [4], in assay [5], in [7] and in assay [8] was below 30% throughout. Besides, the inhibition in assay [9], in assay [10], in assay [11], in assay [12], in assay [13] and in [14] was below 30% each time. The inhibition in assay [15], in [16], in assay [17], in [18], in assay [19] and in assay [21] was below 30% each time. Besides, the IC50 in assay [3] came to 0.63 µM; in assay [6] it was 1.47 µM; in [20], 0.65 µM.

Regarding `Clc1cccc(-n2cc(-c3ccccc3NCc3c[nH]cn3)nn2)c1`, the inhibition in assay [1], in assay [2], in assay [4], in [5], in assay [7] and in assay [8] was below 30% in each case. Also, the inhibition in assay [9], in [10], in assay [11], in assay [12], in [13] and in assay [14] was below 30% each time. Also, the inhibition in assay [15], in assay [16], in assay [17], in assay [18], in assay [19] and in [21] was below 30% throughout. In addition, the IC50 in [3], in assay [6] and in assay [20] was above 10 µM in each case.

Consider `FC(F)(F)Oc1ccc(-n2cc(-c3ccccc3NCc3ccncc3)nn2)cc1`, for which the inhibition in assay [1], in [2], in [4], in [5], in [7] and in assay [8] was below 30% throughout. Moreover, the inhibition in [9], in [10], in [11], in assay [12], in assay [13] and in assay [14] was below 30% in each case. Also, the inhibition in assay [15], in assay [16], in assay [17], in assay [18], in assay [19] and in assay [21] was below 30% in each case. The half-inhibitory concentration (IC50) was 1.22 µM in assay [3], 3.11 µM in assay [6] and 1.13 µM in [20].

With `Cc1cc(-n2cc(-c3ccccc3NCc3ccncc3)nn2)ccc1C(F)(F)F`, the inhibition in assay [1], in [2], in assay [4], in assay [5], in assay [7] and in assay [8] was below 30% in each case. In addition, the inhibition in [9], in assay [10], in assay [11], in assay [12], in [13] and in assay [14] was below 30% throughout. Further, the inhibition in assay [15], in [16], in [17], in [18], in assay [19] and in assay [21] was below 30% throughout. Further, the 50% inhibitory concentration (IC50) is 0.98 µM in assay [3], 2.02 µM in assay [6] and 0.86 µM in [20].

`c1ccc(-c2cn(-c3ccc4[nH]ncc4c3)nn2)c(NCc2ccncc2)c1`: the inhibition in [1], in assay [2], in assay [4], in [5], in assay [7] and in [8] was below 30% throughout. Also, the inhibition in [9], in [10], in [11], in assay [12], in assay [13] and in assay [14] was below 30% throughout. The inhibition in [15], in assay [16], in assay [17], in assay [18], in assay [19] and in assay [21] was below 30% each time. Besides, the 50% inhibitory concentration (IC50) in [3] was 0.68 µM; in assay [6], 2.33 µM; in assay [20], 0.65 µM.

As to `FC(F)(F)c1cccc(-n2cc(-c3ccccc3NCc3cccnc3)nn2)c1`, the inhibition in [1], in assay [2], in assay [4], in [5], in assay [7] and in [8] was below 30% throughout. Also, the inhibition in assay [9], in assay [10], in assay [11], in assay [12], in assay [13] and in assay [14] was below 30% each time. The inhibition in assay [15], in assay [16], in [17], in assay [18], in [19] and in assay [21] was below 30% each time. For the same molecule, the 50% inhibitory concentration (IC50) in assay [3], in assay [6] and in assay [20] was above 10 µM throughout.
